From ChEMBL document CHEMBL1134518, “5-(Tryptophyl)amino-1,3-dioxoperhydropyrido[1,2-c]pyrimidine-based potent and selective CCK(1)receptor antagonists: structure-activity relationship studies on the substituent at N2-position” (J Med Chem, 2001) come the findings set out here.

Assay [1] addresses T1, Gastrin/cholecystokinin type B receptor (Rattus norvegicus, UniProt P30553).
T1 sequence (P30553 whole entry): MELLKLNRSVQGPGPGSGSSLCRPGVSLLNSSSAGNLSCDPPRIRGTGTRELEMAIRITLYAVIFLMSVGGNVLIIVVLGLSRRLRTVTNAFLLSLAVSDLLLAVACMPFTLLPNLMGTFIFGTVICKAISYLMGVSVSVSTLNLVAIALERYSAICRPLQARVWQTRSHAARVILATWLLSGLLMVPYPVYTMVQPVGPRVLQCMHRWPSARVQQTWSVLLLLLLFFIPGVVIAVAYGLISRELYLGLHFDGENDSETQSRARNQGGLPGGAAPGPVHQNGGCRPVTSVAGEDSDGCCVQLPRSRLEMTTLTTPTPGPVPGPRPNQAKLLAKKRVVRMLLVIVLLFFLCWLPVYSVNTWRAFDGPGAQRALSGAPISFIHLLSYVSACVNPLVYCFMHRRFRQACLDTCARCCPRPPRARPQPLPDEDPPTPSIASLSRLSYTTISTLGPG
The experiment in a line: Inhibition of [3H]pCCK-8 specific binding cholecystokinin type B receptor in rat cerebral cortex membranes. The format is cell membranes, Membrane. Summed up: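 Rat brain cortex homogenized in 50 mM Tris-HCl pH 7.4 with 5 mM MgCl2, centrifuged twice at 100 000g, 35 min, 4 °C. Membranes (0.45 mg protein/tube) incubated with 1 nM [3H]pCCK-8 plus bacitracin 0.2 mg/mL, 60 min, 25 °C. Seven test concentrations in triplicate, at least three experiments.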

Assay [2] concerns the target T2, Cholecystokinin receptor type A (Rattus norvegicus, UniProt P30551).
T2 sequence (P30551 whole entry): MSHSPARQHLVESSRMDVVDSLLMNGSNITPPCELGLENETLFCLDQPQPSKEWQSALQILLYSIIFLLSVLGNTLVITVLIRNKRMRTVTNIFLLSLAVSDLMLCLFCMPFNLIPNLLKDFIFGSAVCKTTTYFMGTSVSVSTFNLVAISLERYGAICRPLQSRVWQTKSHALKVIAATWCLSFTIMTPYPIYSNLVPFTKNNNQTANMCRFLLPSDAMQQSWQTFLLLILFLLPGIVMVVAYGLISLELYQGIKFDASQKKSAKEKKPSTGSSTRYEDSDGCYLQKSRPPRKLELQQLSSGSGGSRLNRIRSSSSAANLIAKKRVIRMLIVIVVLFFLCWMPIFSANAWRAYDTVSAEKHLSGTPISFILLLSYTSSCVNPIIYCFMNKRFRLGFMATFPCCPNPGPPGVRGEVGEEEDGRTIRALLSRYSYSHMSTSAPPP
The assay is described as follows: Inhibition of [3H]pCCK-8 specific binding to cholecystokinin type A receptor in rat pancreas. In short, it runs like this:
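Rat pancreas homogenized in Pipes-HCl pH 6.5 with 30 mM MgCl2, centrifuged twice at 50 000g, 10 min, 4 °C. Membranes (0.2 mg protein/tube) incubated with 0.5 nM [3H]pCCK-8, 30 mM MgCl2, bacitracin and SBTI (0.2 mg/mL each), 120 min, 25 °C. Seven test concentrations in triplicate, at least three experiments.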

For the next assay, the species on record is Rattus norvegicus. The assay is described as follows: Inhibition of amylase release stimulated by CCK-8 (0.1 nM) in dispersed pancreatic acini. The format is functional. In short, it runs like this:
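Pancreatic acini prepared by collagenase digestion (two 6 min incubations, 37 °C). Acini were suspended in theophylline/BSA-containing buffer and incubated 30 min, 37 °C, under O2 with 0.1 nM CCK-8 and increasing compound concentrations. Released amylase was measured as a percentage of acinar content. IC50 came from linear regression of % inhibition. Three to six experiments in duplicate.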

Bounds are passed on as bounds.

As a reminder, the IC50 is the point on the concentration scale where inhibition reaches its midpoint. A lower IC50 goes with higher potency.

As to `C[C@H](c1ccccc1)N1C(=O)C[C@H]2[C@H](NC(=O)[C@H](Cc3c[nH]c4ccccc34)NC(=O)OC(C)(C)C)CCCN2C1=O`, the results for the IC50 (in assay [1]; in assay [2]; in the assay filed under Rattus norvegicus) were over 10000 nM, 15 nM and 12.6 nM, respectively.
For `CN(C)c1ccc(N2C(=O)C[C@H]3[C@H](NC(=O)[C@H](Cc4c[nH]c5ccccc45)NC(=O)OC(C)(C)C)CCCN3C2=O)cc1` the same measures were over 10000 nM, 4.3 nM and 39.8 nM.
For `CC(C)(C)OC(=O)N[C@@H](Cc1c[nH]c2ccccc12)C(=O)N[C@@H]1CCCN2C(=O)N(c3cccc([N+](=O)[O-])c3)C(=O)C[C@@H]12` the same measures were over 10000 nM, 44 nM and 49.5 nM.
For `CC(C)(C)OC(=O)N[C@@H](Cc1c[nH]c2ccccc12)C(=O)N[C@@H]1CCCN2C(=O)N(c3cccc4ccccc34)C(=O)C[C@@H]12` the same measures were over 10000 nM, 0.59 nM and 0.73 nM.
As to `Cc1ccccc1N1C(=O)C[C@H]2[C@H](NC(=O)[C@H](Cc3c[nH]c4ccccc34)NC(=O)OC(C)(C)C)CCCN2C1=O`, the IC50 is over 10000 nM in assay [1], 0.97 nM in assay [2] and 1.89 nM in the assay filed under Rattus norvegicus.
For `Cc1cccc(N2C(=O)C[C@H]3[C@H](NC(=O)[C@H](Cc4c[nH]c5ccccc45)NC(=O)OC(C)(C)C)CCCN3C2=O)c1` the same measures were over 10000 nM, 3.98 nM and 10 nM.
For `CC(C)(C)OC(=O)N[C@H](Cc1c[nH]c2ccccc12)C(=O)N[C@@H]1CCCN2C(=O)N(c3cccc4ccccc34)C(=O)C[C@@H]12` the same measures were over 10000 nM, 15.4 nM and 93 nM.
